According to publication PMC10772668 (Clinical and Translational Science, 2023):

What was measured:
[1] = molecular target: T1, RIPK1 (Homo sapiens, UniProt Q13546); experiment: In vitro inhibition of RIPK1 activity in human PBMCs; assay type: cell-based
T1 sequence (Q13546 1-671): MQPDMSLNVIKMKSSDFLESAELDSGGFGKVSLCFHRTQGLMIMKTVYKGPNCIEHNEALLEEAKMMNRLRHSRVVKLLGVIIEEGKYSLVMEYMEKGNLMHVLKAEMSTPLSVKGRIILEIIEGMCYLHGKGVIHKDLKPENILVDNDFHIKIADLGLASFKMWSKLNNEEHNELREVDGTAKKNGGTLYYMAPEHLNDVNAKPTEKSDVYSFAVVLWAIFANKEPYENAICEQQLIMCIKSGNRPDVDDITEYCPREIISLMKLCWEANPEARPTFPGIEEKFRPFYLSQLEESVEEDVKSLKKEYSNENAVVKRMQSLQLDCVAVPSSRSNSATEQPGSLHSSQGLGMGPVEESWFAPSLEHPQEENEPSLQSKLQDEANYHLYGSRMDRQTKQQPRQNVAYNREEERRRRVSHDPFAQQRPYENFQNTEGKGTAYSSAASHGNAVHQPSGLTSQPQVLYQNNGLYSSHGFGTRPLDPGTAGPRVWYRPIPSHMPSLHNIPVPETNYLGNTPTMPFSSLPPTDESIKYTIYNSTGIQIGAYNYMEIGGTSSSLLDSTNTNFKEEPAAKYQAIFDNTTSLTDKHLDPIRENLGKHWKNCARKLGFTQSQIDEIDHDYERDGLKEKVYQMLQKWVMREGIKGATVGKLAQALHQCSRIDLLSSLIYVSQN

[2] = molecular target: T1, RIPK1; experiment: In vitro inhibition of RIPK1 activity in iPSC‐derived microglia; assay type: cell-based
[3] = Plasma PK, SAD; assay type: in vivo, human; details: for CL/F, geometric mean (%CV): fasting
Outline: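 Healthy adults received a single fasted oral capsule dose (10–40 mg) or placebo; fasting was overnight ≥8 h and 2 h post‑dose. Plasma was sampled predose, at 10 postdose times on day 1 and once each on days 2 and 3, and quantified by HPLC‑MS (LLOQ 1 ng/mL). Cmax, Tmax, AUClast, AUC, t1/2z, CL/F and Vz/F were computed. Dose proportionality was tested with a linear model.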

[4] = Plasma PK, PK‐CSF; assay type: in vivo, human; details: for CL/F, geometric mean (%CV): after breakfast; for Vd/F: both, human, plasma, oral
Outline: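 Open‑label part: single oral 10 or 40 mg dose given about 30 min after breakfast. Plasma was collected predose and at 10 postdose times, one of them coinciding with lumbar‑puncture CSF sampling. Drug was quantified by validated HPLC‑MS (LLOQ 1 ng/mL). CL/F and Vz/F were derived from plasma concentration‑time data and summarised per dose group.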

[5] = Plasma PK, MAD; assay type: in vivo, human; details: for half-life: T 1/2z; for Tmax: T max, median (range)
Outline: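 Oral capsules were given for 14 days (q.d. or b.i.d.) after an overnight fast of ≥8 h, with 2 h fasting post‑dose. Plasma was sampled predose and at 10–11 postdose times on days 1 and 14, predose on days 2, 3, 5, 7 and 11, and once on days 15–17. Quantification was by HPLC‑MS (LLOQ 1 ng/mL). AUCtau used tau 12 h (b.i.d.) or 24 h (q.d.). Accumulation was assessed by a linear model on log ratio and steady state by a nonlinear model on Ctrough.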

[6] = molecular target: T1, RIPK1; experiment: pS166‐RIPK1 inhibition in PBMC lysates, SAD; assay type: in vivo; details: SAD all dose groups, from 1 h to at least 5 h postdose
Outline: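 After a single fasted oral dose or placebo, blood was collected predose, at 1, 3, 5 and 8 h on day 1, and at 24 h. PBMCs were isolated and autophosphorylated RIPK1 (pS166) quantified in lysates. Percent change from baseline was summarised descriptively as median (Q1–Q3) by dose group and timepoint.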

[7] = molecular target: T1, RIPK1; experiment: pS166‐RIPK1 inhibition in PBMC lysates, MAD; assay type: in vivo; details: MAD all dose groups
Outline: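 Blood was drawn predose on day −1 or 1, on day 7, on day 14 predose and 1, 3, 5 and 8 h postdose, and once on days 15 and 16. Subjects received 14‑day oral q.d./b.i.d. dosing or placebo. PBMCs were isolated and pS166‑RIPK1 measured in lysates. Percent change from baseline was summarised as median (Q1–Q3) per dose group and time.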

[8] = Safety, TEAEs, SAD; assay type: in vivo, human; details: SAD 10 mg (n = 6)
Outline: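 Safety population: all participants exposed to study drug, followed from first dose to the end‑of‑study visit. Assessments covered physical and neurological exams, AEs, SAEs and AESIs (seizure, ALT ≥2×ULN, QTc ≥500 ms, pregnancy, overdose). Lab, vital‑sign and 12‑lead/Holter ECG abnormalities were also recorded. Coding used MedDRA 23.1 (part 1) or 24.0 (part 2), with severity graded 1–4 per FDA guidance. Counts were summarised per dose group, with placebo pooled.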

[9] = both, human, plasma, oral, 10 mg
[10] = both, human, plasma, oral, 20 mg
[11] = both, human, plasma, oral, 30 mg
[12] = both, human, plasma, oral, 40 mg

IC50 [1]: 3.16 nM
IC50 [2]: 1.6 nM
CL/F, geometric mean (%CV) ([3]; SAD 10 mg single dose): 8.56 (37.8) L/h
CL/F, geometric mean (%CV) ([3]; SAD 20 mg single dose): 8.28 (21.4) L/h
CL/F, geometric mean (%CV) ([3]; SAD 30 mg single dose): 12.3 (44.7) L/h
CL/F, geometric mean (%CV) ([3]; SAD 40 mg single dose): 7.72 (36.1) L/h
Tmax ([3]; both, human, plasma, oral): 1 to 1.5 h
half-life ([3]; both, human, plasma, oral): 5.7 to 8 h
AUC(0-t) [3, 9]: 1120 ng·h/mL
Vd/F [3, 9]: 98.4 L
half-life [3, 9]: 7.97 h
Cmax [3, 10]: 241 ng/mL
Tmax [3, 10]: 1.5 h
Vd/F [3, 10]: 89.4 L
half-life [3, 10]: 7.48 h
Tmax [3, 11]: 1 h
Vd/F [3, 11]: 101 L
half-life [3, 11]: 5.7 h
Tmax [3, 12]: 1.5 h
Vd/F [3, 12]: 70.1 L
half-life [3, 12]: 6.29 h
CL/F, geometric mean (%CV) ([4]; PK‐CSF 10 mg single dose): 7.27 (29.7) L/h
CL/F, geometric mean (%CV) ([4]; PK‐CSF 40 mg single dose): 8.43 (34.2) L/h
Vd/F ([4]; 10 mg): 83.6 L
Vd/F ([4]; 40 mg): 97.7 L
CLss/F, geometric mean (%CV) ([5]; MAD 10 mg q.d., day 14): 7.08 (25.9) L/h
CLss/F, geometric mean (%CV) ([5]; MAD 15 mg b.i.d., day 14): 9.16 (30.0) L/h
CLss/F, geometric mean (%CV) ([5]; MAD 20 mg b.i.d., day 14): 9.27 (24.9) L/h
CLss/F, geometric mean (%CV) ([5]; MAD 20 mg q.d., day 14): 9.40 (22.2) L/h
Overall accumulation, C max and AUCtau ([5]; b.i.d. cohorts, day 14 vs day 1): around 1.5 fold
Cmax ([5]; both, human, plasma, oral, 10 mg, C max, geometric mean (%CV), MAD 10 mg q.d., day 14): 158 ng/mL
half-life ([5]; both, human, plasma, oral, 10 mg, geometric mean (%CV), MAD 10 mg q.d., day 14): 8.87 h
Tmax ([5]; both, human, plasma, oral, 10 mg, MAD 10 mg q.d., day 14): 1 h
half-life ([5]; both, human, plasma, oral, 15 mg, geometric mean (%CV), MAD 15 mg b.i.d., day 14): 7.21 h
Tmax ([5]; both, human, plasma, oral, 15 mg, MAD 15 mg b.i.d., day 1): 1 h
Tmax ([5]; both, human, plasma, oral, 15 mg, MAD 15 mg b.i.d., day 14): 1 h
half-life ([5]; both, human, plasma, oral, 20 mg, geometric mean (%CV), MAD 20 mg b.i.d., day 14): 7.37 h
half-life ([5]; both, human, plasma, oral, 20 mg, geometric mean (%CV), MAD 20 mg q.d., day 14): 8.53 h
Tmax ([5]; both, human, plasma, oral, 20 mg, MAD 20 mg b.i.d., day 14): 1 h
Tmax ([5]; both, human, plasma, oral, 20 mg, MAD 20 mg q.d., day 14): 2 h
Median pS166‐RIPK1 inhibition in PBMC lysates [6]: greater than 80%
pS166‐RIPK1 inhibition in PBMC lysates ([7]; 48 h post last dosing): less inhibition of RIPK1 phosphorylation
pS166‐RIPK1 inhibition in PBMC lysates ([7]; day 14, up to 24 h post last morning dosing): greater than 80%
SMILES: CC(C)(C(=O)N1CCOc2c(C#N)cncc2C1)C(F)F [SAR443820]
Dose proportionality of exposure ([3]; SAD between 10 mg and 40 mg): no major deviation from dose proportionality
Food effect on absorption ([4]; capsule in fed conditions vs fasted): no evidence that the extent of absorption was impacted by food
Any TEAE, n (%) [8]: 2 (33.3) n (%)
